Results as given in ChEMBL document CHEMBL3603742, “Design, synthesis and cytotoxicity studies of dithiocarbamate ester derivatives of emetine in prostate cancer cell lines” (Bioorg Med Chem, 2015).

Tests used:
Type in all cases: functional, cell-based
[1] = test system: DU-145; test: Cytotoxicity against human DU145 cells after 7 days by MTT assay; details: DU-145, 168 h
Procedure, shortened: (§1)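 Human prostate lines from ATCC were kept in log phase in RPMI with 10% FBS, 1% L-glutamine and 1% penicillin-streptomycin at 37 °C, 5% CO2. PC3 and DU145 were seeded at 2.5 X 10^3 cells/well and LNCaP at 6 X 10^3 cells/well, then left 24 h. Cells were exposed continuously to 0.01–10 μM (0.1% DMSO final; DMSO controls), with MTT viability read on days 3, 5 and 7.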

[2] = test system: DU-145; test: Cytotoxicity against human DU145 cells after 5 days by MTT assay; details: DU-145, 120 h; procedure, shortened: as §1
[3] = test system: PC-3; test: Cytotoxicity against human PC3 cells after 5 days by MTT assay; details: PC-3, 120 h; procedure, shortened: as §1
[4] = test system: LNCaP; test: Cytotoxicity against human LNCAP cells after 7 days by MTT assay; details: 168 h; procedure, shortened: as §1
[5] = test system: PC-3; test: Cytotoxicity against human PC3 cells after 3 days by MTT assay; details: PC-3, 72 h; procedure, shortened: as §1
[6] = test system: DU-145; test: Cytotoxicity against human DU145 cells after 3 days by MTT assay; details: DU-145, 72 h; procedure, shortened: as §1
[7] = test system: LNCaP; test: Cytotoxicity against human LNCAP cells after 5 days by MTT assay; details: 120 h; procedure, shortened: as §1
[8] = test system: PC-3; test: Cytotoxicity against human PC3 cells after 7 days by MTT assay; details: PC-3, 168 h; procedure, shortened: as §1
[9] = test system: LNCaP; test: Cytotoxicity against human LNCAP cells after 3 days by MTT assay; details: 72 h; procedure, shortened: as §1

| Structure (SMILES) | IC50 [1] | IC50 [2] | IC50 [3] | IC50 [4] | IC50 [5] | IC50 [6] | IC50 [7] | IC50 [8] | IC50 [9] |
| --- | --- | --- | --- | --- | --- | --- | --- | --- | --- |
| CC[C@H]1CN2CCc3cc(OC)c(OC)cc3[C@@H]2C[C@@H]1C[C@@H]1c2cc(OC)c(OC)cc2CCN1C(=S)SCc1ccccc1 | 1980 nM | 2070 nM | 2020 nM | 1310 nM | 2540 nM | 2740 nM | 1890 nM |  |  |
| CC[C@H]1CN2CCc3cc(OC)c(OC)cc3[C@@H]2C[C@@H]1C[C@@H]1c2cc(OC)c(OC)cc2CCN1C(=S)SCCCCC(=O)OC | 2250 nM | 3150 nM | 4860 nM | 1760 nM | 8260 nM | 3220 nM | 2310 nM | 4360 nM | 4780 nM |
| CC[C@H]1CN2CCc3cc(OC)c(OC)cc3[C@@H]2C[C@@H]1C[C@@H]1c2cc(OC)c(OC)cc2CCN1C(=S)SCCN1C(=O)c2ccccc2C1=O | 3050 nM | 3580 nM | 2770 nM | 2300 nM | 3210 nM | 3810 nM | 2800 nM | 2380 nM | 3220 nM |
| CCOC(=O)c1ccc(NC(=O)CSC(=S)N2CCc3cc(OC)c(OC)cc3[C@H]2C[C@H]2C[C@H]3c4cc(OC)c(OC)cc4CCN3C[C@@H]2CC)cc1 | 2470 nM | 2900 nM | 2710 nM | 1660 nM | 4360 nM | 5160 nM | 2720 nM | 1900 nM | 4670 nM |
| CC[C@H]1CN2CCc3cc(OC)c(OC)cc3[C@@H]2C[C@@H]1C[C@@H]1c2cc(OC)c(OC)cc2CCN1C(=S)S | 79 nM | 80 nM | 91 nM |  | 442 nM | 377 nM | 88 nM |  | 565 nM |
| CC[C@H]1CN2CCc3cc(OC)c(OC)cc3[C@@H]2C[C@@H]1C[C@@H]1c2cc(OC)c(OC)cc2CCN1C(=S)SCC(=O)c1ccc(Cl)cc1 | 2450 nM | 3200 nM | 2700 nM | 1950 nM | 3590 nM | 3170 nM | 2310 nM | 2690 nM | 5720 nM |
| CC[C@H]1CN2CCc3cc(OC)c(OC)cc3[C@@H]2C[C@@H]1C[C@H]1NCCc2cc(OC)c(OC)cc21 [EMETINE] |  |  |  | 37 nM |  |  | 27 nM |  | 37 nM |
| CC[C@H]1CN2CCc3cc(OC)c(OC)cc3[C@@H]2C[C@@H]1C[C@@H]1c2cc(OC)c(OC)cc2CCN1C(=S)SCC(=O)Nc1ccc(Br)cc1 | 1600 nM | 2800 nM | 2770 nM | 1700 nM | 3870 nM | 5650 nM | 2190 nM | 1510 nM | 5280 nM |
| CCCCCCSC(=S)N1CCc2cc(OC)c(OC)cc2[C@H]1C[C@H]1C[C@H]2c3cc(OC)c(OC)cc3CCN2C[C@@H]1CC | 2300 nM | 3190 nM | 3210 nM | 1590 nM | 5980 nM | 3660 nM | 1610 nM | 3030 nM | 3660 nM |
| CC[C@H]1CN2CCc3cc(OC)c(OC)cc3[C@@H]2C[C@@H]1C[C@@H]1c2cc(OC)c(OC)cc2CCN1C(=S)SCCC(N)=O | > 10000 nM | > 10000 nM | 6560 nM | 3390 nM | > 10000 nM | > 10000 nM | 4730 nM | 5200 nM | 9220 nM |
